In general, IC50 refers to the concentration that inhibits the measured activity by half. A higher IC50 goes with weaker potency.

The source of these data is ChEMBL document CHEMBL4477237, “Structure-Based Design of β5c Selective Inhibitors of Human Constitutive Proteasomes” (J Med Chem, 2016).

The structures appear in SMILES notation. Activity calls are given as the source filed them. No cut-off for these calls is given here.

In assay [1] the target is T1, Proteasome Macropain subunit MB1 (Homo sapiens, UniProt P28074).
T1 sequence (P28074 whole entry): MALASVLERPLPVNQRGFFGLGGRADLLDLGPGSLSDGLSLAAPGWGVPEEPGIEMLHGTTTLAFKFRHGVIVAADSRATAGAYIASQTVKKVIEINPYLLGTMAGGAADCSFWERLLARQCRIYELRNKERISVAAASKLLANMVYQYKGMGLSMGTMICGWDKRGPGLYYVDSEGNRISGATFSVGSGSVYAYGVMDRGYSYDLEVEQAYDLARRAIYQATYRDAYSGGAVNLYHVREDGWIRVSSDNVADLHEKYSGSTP
The assay can be described thus: (§1) Inhibition of catalytic activity of constitutive proteasome 20s subunit beta5 in human Raji cells incubated for 1 hr by BODIPY(TMR)-NC-005-VS probe based competitive activity based protein profiling assay. It counts as cell-based.

The target in assay [2] is T2, Proteasome Macropain subunit MB1 (Homo sapiens) (UniProt P28074).
T2 sequence (whole entry): T1 sequence (P28074 whole entry)
Kind of assay: (§2) Inhibition of catalytic activity of constitutive proteasome 20s subunit beta5 in human RPMI8226 cells incubated for 1 hr by BODIPY(TMR)-NC-005-VS probe based competitive activity based protein profiling assay. It counts as cell-based. A digest of the protocol: (§3)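 Live RPMI-8226 cells ((5-8)x10⁵ cells/mL; RPMI-1640, 10% FCS, GlutaMAX, pen/strep, 5% CO₂) exposed to inhibitor 1 h at 37 °C. Cells washed with PBS and lysed in digitonin/ATP buffer on ice 1 h. Lysates then labelled 1 h with the ABP cocktail and run on SDS-PAGE. In-gel fluorescence bands were normalized to mock and corrected for loading by Coomassie. IC50 from mean of three independent experiments.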

The target in assay [3] is Proteasome Macropain subunit (Homo sapiens) (UniProt P49721). Kind of assay: Inhibition of catalytic activity of constitutive proteasome 20s subunit beta2 in human RPMI8226 cells incubated for 1 hr by BODIPY(FL)-LU-112 probe based competitive activity based protein profiling assay. It counts as cell-based. A digest of the protocol:
as §3

The target in assay [4] is T3, Proteasome component C5 (Homo sapiens) (UniProt P20618).
T3 sequence (whole entry): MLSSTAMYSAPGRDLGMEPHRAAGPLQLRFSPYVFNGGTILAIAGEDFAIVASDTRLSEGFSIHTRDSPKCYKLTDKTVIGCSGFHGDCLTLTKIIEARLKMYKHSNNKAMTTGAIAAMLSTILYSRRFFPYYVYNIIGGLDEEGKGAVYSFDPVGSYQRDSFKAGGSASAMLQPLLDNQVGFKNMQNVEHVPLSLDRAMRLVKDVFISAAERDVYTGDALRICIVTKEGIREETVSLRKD
Kind of assay: Inhibition of catalytic activity of constitutive proteasome 20s subunit beta1 in human RPMI8226 cells incubated for 1 hr by Cy5-NC-001 probe based competitive activity based protein profiling assay. It counts as cell-based. A digest of the protocol:
as §3

For assay [5], the target named is Proteasome subunit beta type-9 (β1i, LMP2) (Homo sapiens) (UniProt P28065). Kind of assay: Inhibition of catalytic activity of immunoproteasome 20s subunit beta1 in human RPMI8226 cells incubated for 1 hr by Cy5-NC-001 probe based competitive activity based protein profiling assay.
Assay [6] has as its target Proteasome subunit beta type-8 (β5i, LMP7) (Homo sapiens) (UniProt P28062). The assay can be described thus: Inhibition of catalytic activity of immunoproteasome 20s subunit beta5 in human RPMI8226 cells incubated for 1 hr by BODIPY(TMR)-NC-005-VS probe based competitive activity based protein profiling assay.
Assay [7] addresses T2, Proteasome Macropain subunit MB1 (Homo sapiens). The assay is described as §1. It counts as cell-based.
Assay [8] concerns the target Proteasome Macropain subunit (Homo sapiens) (UniProt P49721). Kind of assay: Inhibition of catalytic activity of constitutive proteasome 20s subunit beta2 in human Raji cells incubated for 1 hr by BODIPY(FL)-LU-112 probe based competitive activity based protein profiling assay. It counts as cell-based.
In assay [9] the target is T3, Proteasome component C5 (Homo sapiens). The assay can be described thus: Inhibition of catalytic activity of constitutive proteasome 20s subunit beta1 in human Raji cells incubated for 1 hr by Cy5-NC-001 probe based competitive activity based protein profiling assay. It counts as cell-based.
In assay [10] the target is Proteasome subunit beta type-9 (β1i, LMP2) (Homo sapiens) (UniProt P28065). The assay can be described thus: Inhibition of catalytic activity of immunoproteasome 20s subunit beta1 in human Raji cells incubated for 1 hr by Cy5-NC-001 probe based competitive activity based protein profiling assay.
For assay [11], the target named is Proteasome subunit beta type-8 (β5i, LMP7) (Homo sapiens) (UniProt P28062). The assay can be described thus: Inhibition of catalytic activity of immunoproteasome 20s subunit beta5 in human Raji cells incubated for 1 hr by BODIPY(TMR)-NC-005-VS probe based competitive activity based protein profiling assay.
Assay [12] concerns the target T2, Proteasome Macropain subunit MB1 (Homo sapiens). Kind of assay: Inhibition of catalytic activity of immunoproteasome 20s subunit beta5/constitutive 20s subunit beta5 in human AMO1 cells assessed as accumulation of ubiquitinated-GFP at 3 uM after 1 hr by FACS analysis. It counts as cell-based. Summed up: (§4)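 AMO-1 myeloma clone stably expressing Ub-G76V-GFP (G418-selected). 5x10⁵ cells pulsed 1 h at 37 °C with inhibitor, washed with PBS, then chased 12 h in inhibitor-free medium (37 °C, 5% CO₂). GFP median fluorescence intensity read by flow cytometry in FITC channel.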

The next assay is filed under the species Homo sapiens. Kind of assay: Selectivity ratio of IC50 for immunoproteasome 20s subunit beta5 in human Raji cells to IC50 for constitutive proteasome 20s subunit beta5 in human Raji cells. It counts as cell-based. Summed up: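 Initial screen in Raji cell extracts. Inhibitor at 0.01, 0.1, 1.0 and 10.0 µM final for 1 h at 37 °C, then ABP cocktail 1 h. In-gel fluorescence of β5c/β5i bands normalized to mock-treated extract, giving residual activity. Run once. IC50s from this screen feed the β5i/β5c ratio.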

For assay [13], the target named is T1, Proteasome Macropain subunit MB1. The assay is described as §2. It counts as cell-based. A digest of the protocol: as §3
For assay [14], the target named is T2, Proteasome Macropain subunit MB1 (Homo sapiens). The assay can be described thus: Inhibition of catalytic activity of immunoproteasome 20s subunit beta5/constitutive 20s subunit beta5 in human AMO1 cells assessed as accumulation of ubiquitinated-GFP at 100 uM after 1 hr by FACS analysis. It counts as cell-based. A digest of the protocol:
as §4
A general note: A flow cytometer gives signals particle by particle.

`C[C@H](NC(=O)[C@H](Cc1ccccc1)NC(=O)[C@H](C[C@H]1CC[C@H](C2CCCCC2)CC1)NC(=O)[C@H](Cc1ccccc1)N=[N+]=[N-])C(=O)[C@@]1(C)CO1` gave an IC50 in assay [1] of 4.9 nM. For the same compound, the inhibition result in assay [2], in assay [3], in assay [4], in assay [5] and in [6] was “inactive” each time.

Regarding `COc1ccc(C[C@H](NC(=O)[C@H](Cc2ccccc2)N=[N+]=[N-])C(=O)N[C@@H](Cc2ccccc2)C(=O)N[C@@H](CC(C)C)C(=O)[C@@]2(C)CO2)cc1`, the pIC50(app) in assay [7] is 8.68; in [8], 6.95; in assay [9], 6.75; in assay [10], 6.88; in assay [11] it was 8.11. The compound further gave an IC50 in assay [1] of 2.1 nM.

For the compound `CC(C)C[C@H](NC(=O)[C@H](Cc1ccccc1)NC(=O)[C@H](CC1CCC(C)CC1)NC(=O)[C@H](Cc1ccccc1)N=[N+]=[N-])C(=O)[C@@]1(C)CO1` (stereo not given in full), the pIC50(app) was 8.7 in assay [7]; 7.34 in assay [8]; below 4 in assay [9]; below 4 in [10]; 7.96 in assay [11]. The IC50 in assay [1] is 2 nM.

Take `CC(C)C[C@H](NC(=O)[C@H](Cc1ccccc1)NC(=O)[C@H](CCc1ccccc1)NC(=O)[C@H](Cc1ccccc1)N=[N+]=[N-])C(=O)[C@@]1(C)CO1`: the pIC50(app) in assay [7] is 8.53; in assay [8], 7.22; in assay [9], below 4; in [10], 6.79; in assay [11] it was 8.29. In assay [1], this compound yielded an IC50 of 3 nM.

`COc1ccc(C[C@H](NC(=O)Cc2ccc3ccccc3c2)C(=O)N[C@@H](Cc2ccccc2)C(=O)N[C@@H](CC(C)C)C(=O)[C@@]2(C)CO2)cc1`: in assay [12], the inhibition entry was “Active”.

For `CC(C)C[C@H](NC(=O)CN1CCOCC1)C(=O)N[C@@H](C[C@H]1CC[C@H](C2CCCCC2)CC1)C(=O)N[C@@H](Cc1ccccc1)C(=O)N[C@@H](C)C(=O)[C@@]1(C)CO1`, the Ratio IC50 in the assay listed under Homo sapiens amounted to 814. The IC50 in [1] is 28 nM; in [13] it was 274 nM. Besides, the inhibition entry in assay [14] is “Active”.

For the compound `COC1CCC(C[C@H](NC(=O)[C@H](Cc2ccccc2)N=[N+]=[N-])C(=O)N[C@@H](Cc2ccccc2)C(=O)N[C@@H](CC(C)C)C(=O)[C@@]2(C)CO2)CC1` (stereo not given in full), the pIC50(app) is 8.68 in [7]; 7.18 in assay [8]; below 4 in assay [9]; 6.05 in assay [10]; 7.67 in assay [11]. In [1], this compound gave an IC50 of 2.1 nM.
